In paper PMC3625046 (Bioorganic & medicinal chemistry letters, 2013):

Key:
[1] = system: human foreskin fibroblasts; assay: Toxicity to human foreskin fibroblasts; type: cell-based
[2] = system: P. falciparum strain TM91C235 (WRAIR, Thailand; chloroquine resistant); assay: SYBR Green assay, P. falciparum strain C235; type: cell-based, Plasmodium falciparum
[3] = system: T. gondii (Pru strain expressing firefly luciferase); assay: T. gondii murine infection model; type: in vivo, mice
Method in brief: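 Mice infected intraperitoneally with 2x10⁴ Pru-strain T. gondii tachyzoites expressing firefly luciferase. Animals imaged daily by bioluminescence after intraperitoneal luciferin (3mg). Parasite burden in treated mice compared with a DMSO control group on day 6 post-infection. Three separate replicate experiments, analysed singly and pooled; ANOVA with group and run as factors.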

[4] = system: P. falciparum strain D6 (CDC/Sierra Leone); assay: SYBR Green assay, P. falciparum strain D6; type: cell-based, Plasmodium falciparum; details: chloroquine sensitive D6 strain
[5] = target: T1, Toxoplasma gondii enoyl reductase (TgENR) (Toxoplasma gondii, UniProt Q6UCJ9); assay: TgENR enzyme assay; type: biochemical; details: read-out: Inhibition (%) at 1 µM
T1 sequence (Q6UCJ9 28-417): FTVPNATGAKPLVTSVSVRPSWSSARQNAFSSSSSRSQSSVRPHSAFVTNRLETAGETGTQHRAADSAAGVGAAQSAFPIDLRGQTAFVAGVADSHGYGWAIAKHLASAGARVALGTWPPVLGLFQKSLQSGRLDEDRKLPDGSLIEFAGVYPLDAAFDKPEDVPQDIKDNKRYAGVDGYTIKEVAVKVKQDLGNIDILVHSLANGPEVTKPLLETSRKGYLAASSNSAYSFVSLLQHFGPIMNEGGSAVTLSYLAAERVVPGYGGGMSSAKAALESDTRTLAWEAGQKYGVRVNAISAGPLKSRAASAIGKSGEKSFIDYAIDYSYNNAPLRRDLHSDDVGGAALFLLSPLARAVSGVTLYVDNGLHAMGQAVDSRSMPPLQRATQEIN

Toxoplasma gondii = details: read-out: IC50, growth of T. gondii parasites; cited from earlier work

## Cn1cc(C(=O)Nc2ccc(Cl)cc2O)c(C(F)(F)F)n1 [Compound 10]
[1]
  Toxicity: >10 µM

## Oc1cc(Cl)ccc1Oc1ccc(C(F)(F)F)cc1Cl [Compound 3]
[1]
  Toxicity: >10 µM

## O=C(c1ccc(Oc2ccc(Cl)cc2O)s1)N1CCNCC1 [Compound 17c]
[1]
  Toxicity: >10 µM

## Cc1cc(NC(=O)c2ccc(Oc3ccc(Cl)cc3O)o2)no1 [Compound 14b]
[1]
  Toxicity: >10 µM

## CC(=O)N1CCN(c2ccc(Oc3ccc(Cl)cc3O)cc2)CC1 [Compound 5c]
[1]
  Toxicity: >10 µM
[2]
  activity against P. falciparum C235: inactive
[3]; 50mg/kg
  efficacy at lower dose: not effective
[3]; 75mg/kg, by the seventh day after infection
  toxicity in infected mice: toxic
[3]; 100mg/kg
  solubility of higher dose: not completely soluble
[4]
  activity against P. falciparum D6: inactive

## CNC(=O)c1ccc(Oc2ccc(Cl)cc2O)o1 [Compound 14a]
[1]
  Toxicity: >10 µM

## CC(C)(C)OC(=O)N1CCN(C(=O)c2ccc(Oc3ccc(Cl)cc3O)s2)CC1 [Compound 17b]
[1]
  Toxicity: >10 µM

## O=S(=O)(c1ccc(Oc2ccc(Cl)cc2O)cc1)N1CCCCC1 [Compound 7b]
[1]
  Toxicity: >10 µM

## O=S(=O)(c1ccc(Oc2ccc(Cl)cc2O)cc1)N1CCCC1 [Compound 7a]
[1]
  Toxicity: >10 µM

## CC(=O)N1CCN(C(=O)c2ccc(Oc3ccc(Cl)cc3O)o2)CC1 [Compound 14c]
[1]
  Toxicity: >10 µM

## CN1CCN(Cc2ccc(Oc3ccc(Cl)cc3O)cc2)CC1 [Compound 5d]
[1]
  Toxicity: >10 µM

## CN1CCN(c2ccc(Oc3ccc(Cl)cc3O)cc2)CC1 [Compound 5a]
[1]
  Toxicity: >10 µM

## CC(=O)N1CCN(Cc2ccc(Oc3ccc(Cl)cc3O)s2)CC1 [Compound 18]
[1]
  Toxicity: >10 µM

## O=C(O)c1ccc(Oc2ccc(Cl)cc2O)s1 [Compound 16]
[1]
  Toxicity: >10 µM

## Oc1cc(Cl)ccc1Oc1ccc2ncccc2c1 [Compound 19]
[1]
  Toxicity: >10 µM

## Oc1cc(Cl)ccc1Oc1ccc(N2CCOCC2)cc1 [Compound 5b]
[1]
  Toxicity: >10 µM

## Oc1cc(Cl)ccc1Oc1ccc(Cl)cc1Cl [Triclosan]
[1]
  Toxicity: >10 µM
[5]
  inhibition at 1 µM: 98%
Toxoplasma gondii
  IC50: ~200 nM

## Oc1cc(Cl)ccc1Oc1ccc2ccccc2c1 [Compound 2]
[1]
  Toxicity: >10 µM
